The values that follow come from PMC9177073 (Science Advances, 2022).

Counter-ions that a name gives are not always drawn. Residues, ends and D or L forms follow the SMILES beside them. *: point of attachment. Cbz = O=C(OCc1ccccc1)*

The conditions of series [1]: cited from earlier work; for ability to penetrate the blood-brain barrier: positive controls of PAMPA. For orientation: PAMPA measures passive passage across an artificial lipid membrane.
The test system of another series is proteasome activity. Briefly: Proteasome activity in mouse tissue lysates after intraperitoneal injection. The following applies: in vivo.
Series [2] deals with proteasome (chymotrypsin-like) activity (Mus musculus, UniProt O55234). Kind of series: Proteasome peptidase activity in mouse brain lysates with inhibitor. The series is classed as biochemical. The following applies: brains of 3-month-old mice, replicate samples incubated with inhibitor. A digest of the protocol:
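Mouse brain tissue lysed mechanically in reaction buffer, with buffer volume scaled to tissue weight; the supernatant was assayed. ATP-stimulated activity used 50 mM tris-HCl pH 7.8 with 1 mM MgCl2, 0.5 mM ATP and 1 mM DTT. ATP-independent activity used 50 mM tris-HCl pH 8.0 with 1 mM MgCl2 and 1 mM DTT. Proteasome inhibitor (1 μM) was added 5 min before starting with 50 μM Suc-LLVY-AMC.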

Take `NCCc1ccc(O)c(O)c1` [Dopamine, Dopamine hydrobromide]: the “ability to cross the blood-brain barrier” value in series [1] (negative control of PAMPA) was “unable to efficiently cross the blood-brain barrier”.

As for `CC(C)C[C@@H](C=O)NC(=O)[C@H](CC(C)C)NC(=O)[C@H](CC(C)C)NC(=O)OCc1ccccc1` [MG132, N-carbobenzyloxy-L-leucyl-L-leucyl-L-leucinal] (Cbz-Leu-Leu-Leu-aldehyde), in the series with proteasome activity, the “effect of inhibitor on the TAT1-8,9TOD-induced increase of proteasome activity” value is on record as “could be blocked”.

As for `CC(C)C[C@H](NC(=O)[C@H](Cc1ccccc1)NC(=O)c1cnccn1)B(O)O` [bortezomib], the “effect of inhibitor on increased proteasome activity of NSE-PSMB5 mouse brains” value in series [2] is on record as “blocked”.

With `CC(C)NCC(O)COc1cccc2ccccc12` (stereo not drawn) [propranolol, Propranolol hydrochloride], the “ability to penetrate the blood-brain barrier” value in series [1] is recorded as “known for their ability to penetrate the blood-brain barrier”.

For “Tat^47–57: HIV-1 Tat-derived peptide, synthesized in-house, positive control of PAMPA”, the “ability to penetrate the blood-brain barrier” value in series [1] is listed as “known for their ability to penetrate the blood-brain barrier”.

In the case of dermorphin, the “ability to penetrate the blood-brain barrier” value in series [1] is “known for their ability to penetrate the blood-brain barrier”.
